Assay outcomes: PubChem, Sanford-Burnham Center for Chemical Genomics
Hits are enriched below; roughly 1.2% of the tested compounds scored in any of these assays.
HKDC1 inh = HKDC1 hexokinase inhibitors, primary screen, biochemical, fluorescence, uHTS. Q2TB90. recombinant HKDC1, G6PDH/diaphorase resazurin coupled fluorescence. inhibition, % at 20 µM. hit rate 0.16% among 340,000;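 active means inhibition above about 35% when tested at 20 µM, limit read from the data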;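 further: plate controls were DMSO wells with enzyme for no effect and DMSO wells lacking enzyme for full effect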
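Test system: recombinant HKDC1 (HK5) hexokinase enzyme, produced in-house; Amount: enzyme 5 µg/mL final; Buffer or medium: Tris pH 8.0 buffer with MgCl2, Tween-20, BSA, BME; Reagent: glucose and ATP substrates; Doses: 20 µM test compound, 1% DMSO; Incubation: 90 min reaction incubation at room temperature, dark; Detection: resorufin fluorescence at 613 nm.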
PfGluPho inh = PfG6PD enzyme inhibitors, primary screen, biochemical, fluorescence intensity, uHTS; glucose-6-phosphate dehydrogenase-6-phosphogluconolactonase (Plasmodium falciparum 3D7); PfGluPho enzyme, NADPH resazurin-diaphorase fluorescence; inhibition, % at 20 µM; hit rate 0.78% among 350,000;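 active means inhibition reaching at least a set limit at 20 µM in the primary screen, cut at about 59% in these data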;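 further: 0% = DMSO wells with substrate and 100% = DMSO wells lacking glucose-6-phosphate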
Diaph act CS = compounds boosting diaphorase resazurin reduction – biochemical, uHTS, resorufin fluorescence, counter-screen for diaphorase-coupled primary assays, primary screen | activation factor at 20 µM | AID 1229, 2008 | hit rate 0.005% among 190,000 | Diaphorase/resazurin coupled assay, 16 min; hits give high values; 1 = vehicle wells, 0 = NADH-free wells;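 active means diaphorase activity raised at least twofold by the compound at 20 µM; inactive means activation factor below 2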
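Material: Purified diaphorase enzyme from Clostridium kluyveri | Buffer or medium: 50 mM HEPES pH 7.4 with 4.542 mM MgCl2, 0.005% Tween 20 | Times: 16 min enzyme reaction, ambient temperature | Signal: Red resorufin fluorescence at 544/590 nm excitation/emission | Measure: Increased resorufin signal from activators or reducing compounds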
Diaphorase inh = diaphorase inhibitors and chemical oxidizers, primary screen, counter-screen for diaphorase-coupled primary assays, biochemical, uHTS, resorufin fluorescence; diaphorase resazurin-to-resorufin fluorescence, NADH, 16 min; bacterial (C. kluyveri) enzyme, not human; inhibition, % at 20 µM; hit rate 0.69% among 190,000; AID 1217, 2008;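 active means primary screen inhibition at 20 µM above a set limit, cut at about 50% in these data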;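 further: plate controls were DMSO with full reaction for no effect and wells lacking NADH for full effect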
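Assay system – diaphorase enzyme from Clostridium kluyveri · Amount – diaphorase 0.14 U/mL (working solution) · Times – reaction incubation of 16 min at room temperature · Controls – No-NADH positive control and DMSO neutral control · Signal – resorufin fluorescence 544/590 nm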
G6PDH CS = L. mesenteroides G6PDH inhibitors, counter-screen for G6PDH-coupled screening assays, biochemical, Leuconostoc mesenteroides enzyme; glucose-6-phosphate dehydrogenase [Leuconostoc mesenteroides]; Purified L. mesenteroides G6PDH, diaphorase/resazurin coupled fluorescence, 45 min; inhibition, % at 5 µM; hit rate 0.12% among 200,000; AID 1020, 2008; in the data active means inhibition above about 50%
PfGluPho conf = PfG6PD inhibitors, hit retest, confirmation, biochemical, fluorescence intensity, single concentration. shares compounds with PfGluPho inh. recombinant PfGluPho, NADPH-diaphorase-resazurin fluorescence. inhibition, % at 20 µM. hit rate 34% among 2,400;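 active means inhibition of at least 50% at 20 µM in any single replicate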;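 further: 0% = DMSO with substrate and 100% = DMSO lacking glucose-6-phosphate substrate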
Diaph ctr 10uM = diaphorase inhibitors and chemical oxidizers, confirmation, counter-screen for P. falciparum G6PD inhibitor project, biochemical, fluorescence intensity, 10 µM NADPH; shares compounds with PfGluPho inh; diaphorase-coupled resazurin reduction, NADPH 10 uM; inhibition, % at 20 µM; hit rate 39% among 820; AID 504862, 2011;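 active means average inhibition reaching 50% or more with the compound at 20 µM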;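 further: resorufin red fluorescence formed as diaphorase reduces resazurin using NADPH; 0% = DMSO with enzyme and 100% = DMSO without enzyme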
Diaphorase 30uM = diaphorase inhibitors and chemical oxidizers, confirmation, counter-screen for P. falciparum G6PD inhibitor project, biochemical, fluorescence intensity, 30 µM NADPH; inhibition, % at 20 µM; AID 504863, 2011; Diaphorase/resazurin coupled assay, resorufin fluorescence; shares compounds with PfGluPho inh; hit rate 29% among 820;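 active means inhibition averaging 50% or more, tested at 20 µM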;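 further: 0% = DMSO with enzyme and 100% = DMSO wells lacking diaphorase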
Active calls of the source: *; x = no result shown.

SMILES	HKDC1 inh	PfGluPho inh	Diaph act CS	Diaphorase inh	G6PDH CS	PfGluPho conf	others
NC(=O)c1c(NC(=O)CCCn2cnc([N+](=O)[O-])n2)sc2c1CCCC2	-12.5	75.8*	1.1	-7.1	10.2	42.3
COc1cccc(C(=O)Nc2nnc(S(=O)(=O)N(C)Cc3ccccc3)s2)c1	9.9	88.3*	x	x	x	77.3*	Diaph ctr 10uM=61.9*;Diaphorase 30uM=39.0
CCOc1ccccc1NC(=O)CCCNC(=O)Cn1cnc2sc(C)c(C)c2c1=O	-4.1	66.6*	x	x	x	44.6
CCN1CCN(C(=O)/C=C/c2ccc(C)o2)CC1	-7.7	21.8	1	-4.5	6.3	x
O=C(O)c1ccc(N2CC3CC(C2)c2cccc(=O)n2C3)c(NC(=S)Nc2ccc(Cl)cc2Cl)c1 (stereo unspecified)	-11.0	59.1*	0.9	6.9	-4.2	27.1
Cc1ccc(/C=C/C(=O)OCC(=O)c2ccc3c(c2)NC(=O)CO3)o1	-4.1	70.6*	x	x	x	-9.0
CCn1c2ccccc2nc2cc3c(cc21)c(Cl)c(=O)c1ccccc13	x	93.8*	x	x	x	40.5
CCN(CC)CC(=O)c1c(N)n(Cc2ccccc2)c(=O)n(C)c1=O	1.6	-11.6	0.9	11.5	1.5	x
COc1cc(CNc2ccc3[nH]c(=O)[nH]c3c2)ccc1OCc1ccccc1C	2.0	45.6	x	x	x	x
COc1ccc(OC)c(/C=N/NC(=O)CCCC(=O)Nc2cccc(Br)c2)c1	6.4	75.3*	1	3.9	6.7	36.4
COc1cc(OC)c(C2CC(=O)N3CN(C)CSC3=C2C#N)cc1OC (stereo unspecified)	8.9	61.0*	0.6	35.9	20.3	33.6
N#CC(C#N)=C1C=CC=CN1/C(=C\c1ccccc1Cl)C(=O)c1ccccc1	7.4	78.2*	0.8	19.1	3.4	56.6*	Diaph ctr 10uM=-5.2;Diaphorase 30uM=-1.6
CN(C)CCCN1C(=O)c2cccc3cccc(c23)C1=O	-7.9	-18.9	x	x	x	x
NC(=O)c1ccnc2c(O)cccc12	4.6	33.4	x	x	x	x
Cc1ccc(O)c(N)c1	-0.2	43.6	x	x	x	x
Cc1ccc2[nH]c3c(c2c1)CCC3=O	-4.4	-3.0	1	3.7	0.1	x
CN(C(=S)NCCN1CCOCC1)C(c1ccccc1)c1ccccc1	3.4	2.8	0.9	5.3	-1.1	x
CCn1c(C)nc2cc(C(=O)OC(C(F)(F)C(F)F)C(F)(F)C(F)F)ccc21	-1.1	61.3*	0.7	27.4	-18.7	14.6
O=C(/C=C/c1ccco1)N1CCN(S(=O)(=O)/C=C/c2ccccc2)CC1	-2.5	9.2	1.1	-11.3	-0.7	x
COc1ccc(CCN2CC(C(=O)N(C)C3CCOCC3)CCC2=O)cc1 (stereo unspecified)	7.4	-6.7	x	x	x	x
O=C(O)c1cccc(Cl)n1	-4.3	11.5	x	x	x	x
CC(=O)Nc1ccc2c3c(cccc13)C(=O)N(c1ccccc1)C2=O	-8.0	0.2	0.8	17.6	1.9	x
